Measurements gathered from unrelated publications.
Lines come from different studies, so protocols differ.
Target: Cyclin-dependent kinase-like 2 (CDKL2, Homo sapiens, UniProt Q92772)
Sequence (Q92772 1-493, as in one of the studies): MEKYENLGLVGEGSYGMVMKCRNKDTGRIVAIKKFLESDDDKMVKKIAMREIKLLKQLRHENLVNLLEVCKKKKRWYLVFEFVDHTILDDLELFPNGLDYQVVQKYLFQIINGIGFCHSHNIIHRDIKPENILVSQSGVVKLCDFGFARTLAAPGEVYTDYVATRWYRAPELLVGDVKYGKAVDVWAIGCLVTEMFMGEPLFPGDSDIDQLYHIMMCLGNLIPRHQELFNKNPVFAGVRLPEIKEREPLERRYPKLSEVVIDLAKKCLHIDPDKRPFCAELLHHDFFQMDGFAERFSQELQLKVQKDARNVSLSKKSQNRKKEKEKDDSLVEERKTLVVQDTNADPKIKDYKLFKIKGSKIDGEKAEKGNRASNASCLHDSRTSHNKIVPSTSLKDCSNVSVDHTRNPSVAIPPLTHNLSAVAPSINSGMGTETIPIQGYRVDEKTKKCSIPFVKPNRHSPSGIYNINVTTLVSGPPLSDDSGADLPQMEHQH

Compound	assay	setting	remaining binding [%]
c1cncc(-c2cccc(Nc3nccc(NC4CCCCC4)n3)c2)c1	binding, competition with immobilised ligand	10 µM	64
C[C@@H]1CCN(c2nccc(-c3cnn4ncccc34)n2)C1	binding	1 µM	99
CN(C)C(=O)Cn1cc(-c2nc(C3(c4ccc(-c5cnc(N)nc5)cc4)CC3)no2)cn1	cell-free assay, competition with immobilised ligand	1 µM	100
O=C(c1ccc(Nc2nccc(-c3cc4ccccc4s3)n2)cc1)N1CCC(N2CCCC2)CC1	binding, competition with immobilised ligand	1 µM	8.8
O=C(Nc1c[nH]nc1C(=O)NC1CCNCC1)c1cc(F)cc(F)c1	binding, competition with immobilised ligand	1 µM	89
CC(=O)N1CCC(c2ccc(C(=O)NC3=NCCN3)cc2C(F)(F)F)CC1	cell-free assay, competition with immobilised ligand	1 µM	100
c1cnn2ncc(-c3ccnc(N4CCC45COC5)n3)c2c1	binding	1 µM	91
O=C1CCc2cc(Nc3cc(OC4CCOCC4)c([N+](=O)[O-])cc3Cl)ccc2N1	cell-free assay, competition with immobilised ligand	1 µM	92
Nc1ncc2c(n1)-c1c([nH]c3ccc(C#CC4CC4)cc13)CCCC2	binding, competition with immobilised ligand	1 µM	96
Cc1nc(Cc2cccc(C(F)(F)F)c2)sc1-c1ccc(C(N)=O)nc1	binding, competition with immobilised ligand	1 µM	92
CCN1CCN(Cc2ccc(C(=O)Nc3ccc(C)c(Oc4ccc5c(c4)CC(=O)N5)c3)cc2C(F)(F)F)CC1	binding, competition with immobilised ligand	1 µM	75
Cc1nc(C2CCN(C(=O)c3ccc(OC(F)(F)F)cc3N)CC2)c2ncc(N3CCN(C)CC3)cc2n1	cell-free assay, competition with immobilised ligand	1 µM	100
O=C(NCCCN1CCOCC1)c1ccc(Nc2ncc(Cl)c(-c3ccc(Cl)s3)n2)cc1	binding, competition with immobilised ligand	1 µM	19
CN(C)c1nccc(-c2cnc3ncccn23)n1	binding	1 µM	100
O=C(NCCCN1CCOCC1)c1ccc(Nc2nccc(-c3cc4ccccc4s3)n2)cc1	binding, competition with immobilised ligand	1 µM	7.3
C[C@H](c1ccnc(Nc2nc3ccc(-c4cc(N(C)C)ncn4)cc3[nH]2)c1)N1CCN(C(=O)CC(F)(F)F)CC1	binding, competition with immobilised ligand	0.1 µM	100
CN(CCCC(F)(F)F)c1nccc(-c2cnn3ncccc23)n1	binding	1 µM	100
N#Cc1ccc(Nc2ccc3[nH]c(=O)[nH]c3c2)c(Cl)c1	binding, competition with immobilised ligand	1 µM	100
Cc1cnn2ncc(-c3ccnc(N(C)C)n3)c2c1	binding	1 µM	100
CNC(=O)[C@@H]1CC[C@@H](n2c(-c3ccc4cnccc4c3)nc3ccc(C(=O)NCc4cccc(C(N)=O)c4)cc32)C1	binding, competition with immobilised ligand	1 µM	100
N[C@H]1CCN(c2nccc(-c3cnn4ncccc34)n2)C1	binding	1 µM	99
COc1cnc(Nc2cccc(S(N)(=O)=O)c2)nc1N1CCN(c2ccccc2)CC1	binding, competition with immobilised ligand	1 µM	100
